Measurements reported in ChEMBL document CHEMBL4251704, “Discovery of Pyridopyrimidinones as Potent and Orally Active Dual Inhibitors of PI3K/mTOR” (ACS Med Chem Lett, 2018).

How the values were obtained:
[1] = target: T1, Phosphatidylinositol 4,5-bisphosphate 3-kinase catalytic subunit alpha isoform (Homo sapiens, UniProt P42336); test: Inhibition of PI3Kalpha in human MCF7 cells assessed as reduction in AKT phosphorylation at 1 uM after 2 hrs by ELISA relative to control; type: cell-based
[2] = target: T1, Phosphatidylinositol 4,5-bisphosphate 3-kinase catalytic subunit alpha isoform; test: Inhibition of PI3Kalpha in human MCF7 cells assessed as reduction in AKT phosphorylation after 4 hrs by ADP-Glo assay; type: cell-based
Method in brief: (§1)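 MCF-7 cells were incubated with compound for 4 h. Phosphorylation of Akt at S473 and of p70s6k at T389 was read by […], and IC50 was derived.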

[3] = target: T2, Serine/threonine-protein kinase mTOR (Homo sapiens, UniProt P42345); test: Inhibition of mTOR in human MCF7 cells assessed as reduction in P70S6K phosphorylation after 4 hrs by […] assay; type: cell-based; method in brief: as §1
[4] = target: T1, Phosphatidylinositol 4,5-bisphosphate 3-kinase catalytic subunit alpha isoform; test: Inhibition of PI3Kalpha (unknown origin) using PIP2 as substrate measured after 30 mins by HTRF assay
[5] = target: PI3K p110 beta/p85 alpha (Homo sapiens, UniProt P42338); test: Inhibition of human PI3K p110beta/p85alpha using phosphatidylinositol 4,5-bisphosphate as substrate after 30 mins by HTRF assay; type: protein-complex assay
Sequence of PI3K p110 beta/p85 alpha (P27986 whole entry): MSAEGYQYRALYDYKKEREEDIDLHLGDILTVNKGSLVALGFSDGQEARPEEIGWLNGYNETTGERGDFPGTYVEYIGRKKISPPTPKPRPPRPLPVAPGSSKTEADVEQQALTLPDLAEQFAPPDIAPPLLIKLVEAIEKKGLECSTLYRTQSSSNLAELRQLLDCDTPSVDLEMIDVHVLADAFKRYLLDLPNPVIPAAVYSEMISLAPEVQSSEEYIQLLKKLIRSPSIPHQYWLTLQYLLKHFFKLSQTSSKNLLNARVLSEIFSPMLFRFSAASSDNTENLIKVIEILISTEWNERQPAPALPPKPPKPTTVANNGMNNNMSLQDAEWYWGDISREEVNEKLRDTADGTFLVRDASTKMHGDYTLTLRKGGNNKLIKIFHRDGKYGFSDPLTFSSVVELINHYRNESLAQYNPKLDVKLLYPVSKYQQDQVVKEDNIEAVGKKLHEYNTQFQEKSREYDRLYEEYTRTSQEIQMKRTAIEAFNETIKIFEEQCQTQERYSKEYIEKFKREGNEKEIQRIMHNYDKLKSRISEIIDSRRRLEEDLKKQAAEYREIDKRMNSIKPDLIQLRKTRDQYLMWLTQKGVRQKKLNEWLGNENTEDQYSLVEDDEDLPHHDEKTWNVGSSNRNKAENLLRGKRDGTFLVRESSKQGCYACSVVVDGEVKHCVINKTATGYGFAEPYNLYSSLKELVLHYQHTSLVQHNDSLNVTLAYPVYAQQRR
Sequence of PI3K p110 beta/p85 alpha (P42338 whole entry): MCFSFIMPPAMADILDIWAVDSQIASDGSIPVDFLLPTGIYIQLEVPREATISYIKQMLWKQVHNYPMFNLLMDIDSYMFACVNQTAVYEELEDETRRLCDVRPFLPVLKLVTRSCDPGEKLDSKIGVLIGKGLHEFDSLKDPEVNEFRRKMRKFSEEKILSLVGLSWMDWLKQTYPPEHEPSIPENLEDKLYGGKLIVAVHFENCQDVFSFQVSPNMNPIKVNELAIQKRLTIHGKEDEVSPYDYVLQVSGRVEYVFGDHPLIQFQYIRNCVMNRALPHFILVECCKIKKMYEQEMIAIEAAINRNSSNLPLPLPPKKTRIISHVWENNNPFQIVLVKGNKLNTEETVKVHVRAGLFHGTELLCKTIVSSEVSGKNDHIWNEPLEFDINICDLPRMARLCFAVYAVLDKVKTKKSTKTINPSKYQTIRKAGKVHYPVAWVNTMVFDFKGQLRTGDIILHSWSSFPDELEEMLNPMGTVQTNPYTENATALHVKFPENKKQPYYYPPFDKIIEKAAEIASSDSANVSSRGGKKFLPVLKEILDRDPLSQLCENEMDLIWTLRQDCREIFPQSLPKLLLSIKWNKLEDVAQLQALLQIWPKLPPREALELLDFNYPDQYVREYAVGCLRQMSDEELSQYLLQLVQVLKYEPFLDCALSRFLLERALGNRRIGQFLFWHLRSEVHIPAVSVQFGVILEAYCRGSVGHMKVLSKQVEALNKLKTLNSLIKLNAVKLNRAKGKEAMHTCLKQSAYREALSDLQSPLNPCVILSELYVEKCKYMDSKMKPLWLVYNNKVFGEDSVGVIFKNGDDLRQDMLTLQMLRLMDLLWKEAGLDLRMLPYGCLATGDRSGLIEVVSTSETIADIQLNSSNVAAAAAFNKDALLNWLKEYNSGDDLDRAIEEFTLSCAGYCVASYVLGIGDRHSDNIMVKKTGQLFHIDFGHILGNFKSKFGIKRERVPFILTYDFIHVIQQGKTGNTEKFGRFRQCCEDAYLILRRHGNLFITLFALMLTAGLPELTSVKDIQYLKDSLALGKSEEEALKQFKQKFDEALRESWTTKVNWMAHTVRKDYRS

[6] = target: PI3-kinase p110-delta/p85-alpha (Homo sapiens, UniProt O00329); test: Inhibition of human PI3K p110delta/p85alpha using phosphatidylinositol 4,5-bisphosphate as substrate after 30 mins by HTRF assay; type: protein-complex assay
Sequence of PI3-kinase p110-delta/p85-alpha (P27986 whole entry, canonical isoform): as the sequence (P27986 whole entry) above
Sequence of PI3-kinase p110-delta/p85-alpha (O00329 whole entry, canonical isoform): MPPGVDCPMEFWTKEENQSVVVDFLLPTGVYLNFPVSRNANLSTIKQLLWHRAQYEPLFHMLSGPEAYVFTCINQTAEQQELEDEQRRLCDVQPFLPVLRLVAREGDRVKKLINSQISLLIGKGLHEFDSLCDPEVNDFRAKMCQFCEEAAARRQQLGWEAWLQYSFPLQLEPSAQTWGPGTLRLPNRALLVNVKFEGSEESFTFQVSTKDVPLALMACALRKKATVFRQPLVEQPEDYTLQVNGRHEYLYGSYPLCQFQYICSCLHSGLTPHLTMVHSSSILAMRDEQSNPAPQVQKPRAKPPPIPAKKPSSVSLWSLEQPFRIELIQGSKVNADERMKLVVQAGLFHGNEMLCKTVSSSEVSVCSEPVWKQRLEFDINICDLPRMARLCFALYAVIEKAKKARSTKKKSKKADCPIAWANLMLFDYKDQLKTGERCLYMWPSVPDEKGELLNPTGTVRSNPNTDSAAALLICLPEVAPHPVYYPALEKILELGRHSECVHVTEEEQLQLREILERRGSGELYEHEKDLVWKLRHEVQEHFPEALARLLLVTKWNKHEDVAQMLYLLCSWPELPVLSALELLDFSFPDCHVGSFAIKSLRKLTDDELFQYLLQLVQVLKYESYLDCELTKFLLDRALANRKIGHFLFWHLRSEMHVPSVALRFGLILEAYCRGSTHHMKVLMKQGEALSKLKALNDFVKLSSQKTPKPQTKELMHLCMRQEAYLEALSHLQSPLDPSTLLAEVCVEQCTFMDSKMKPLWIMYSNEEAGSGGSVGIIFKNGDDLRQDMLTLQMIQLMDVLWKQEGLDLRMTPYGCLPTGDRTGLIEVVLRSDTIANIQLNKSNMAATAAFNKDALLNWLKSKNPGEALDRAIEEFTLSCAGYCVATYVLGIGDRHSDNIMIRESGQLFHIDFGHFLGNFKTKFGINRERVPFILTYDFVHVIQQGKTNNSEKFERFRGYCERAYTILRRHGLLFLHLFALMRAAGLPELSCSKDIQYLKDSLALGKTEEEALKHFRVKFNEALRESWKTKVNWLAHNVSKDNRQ

[7] = target: Phosphatidylinositol 4,5-bisphosphate 3-kinase catalytic subunit gamma isoform (Homo sapiens, UniProt P48736); test: Inhibition of human PI3K p120gamma using phosphatidylinositol 4,5-bisphosphate as substrate after 30 mins by HTRF assay
Sequence of Phosphatidylinositol 4,5-bisphosphate 3-kinase catalytic subunit gamma isoform (P48736 whole entry, canonical isoform): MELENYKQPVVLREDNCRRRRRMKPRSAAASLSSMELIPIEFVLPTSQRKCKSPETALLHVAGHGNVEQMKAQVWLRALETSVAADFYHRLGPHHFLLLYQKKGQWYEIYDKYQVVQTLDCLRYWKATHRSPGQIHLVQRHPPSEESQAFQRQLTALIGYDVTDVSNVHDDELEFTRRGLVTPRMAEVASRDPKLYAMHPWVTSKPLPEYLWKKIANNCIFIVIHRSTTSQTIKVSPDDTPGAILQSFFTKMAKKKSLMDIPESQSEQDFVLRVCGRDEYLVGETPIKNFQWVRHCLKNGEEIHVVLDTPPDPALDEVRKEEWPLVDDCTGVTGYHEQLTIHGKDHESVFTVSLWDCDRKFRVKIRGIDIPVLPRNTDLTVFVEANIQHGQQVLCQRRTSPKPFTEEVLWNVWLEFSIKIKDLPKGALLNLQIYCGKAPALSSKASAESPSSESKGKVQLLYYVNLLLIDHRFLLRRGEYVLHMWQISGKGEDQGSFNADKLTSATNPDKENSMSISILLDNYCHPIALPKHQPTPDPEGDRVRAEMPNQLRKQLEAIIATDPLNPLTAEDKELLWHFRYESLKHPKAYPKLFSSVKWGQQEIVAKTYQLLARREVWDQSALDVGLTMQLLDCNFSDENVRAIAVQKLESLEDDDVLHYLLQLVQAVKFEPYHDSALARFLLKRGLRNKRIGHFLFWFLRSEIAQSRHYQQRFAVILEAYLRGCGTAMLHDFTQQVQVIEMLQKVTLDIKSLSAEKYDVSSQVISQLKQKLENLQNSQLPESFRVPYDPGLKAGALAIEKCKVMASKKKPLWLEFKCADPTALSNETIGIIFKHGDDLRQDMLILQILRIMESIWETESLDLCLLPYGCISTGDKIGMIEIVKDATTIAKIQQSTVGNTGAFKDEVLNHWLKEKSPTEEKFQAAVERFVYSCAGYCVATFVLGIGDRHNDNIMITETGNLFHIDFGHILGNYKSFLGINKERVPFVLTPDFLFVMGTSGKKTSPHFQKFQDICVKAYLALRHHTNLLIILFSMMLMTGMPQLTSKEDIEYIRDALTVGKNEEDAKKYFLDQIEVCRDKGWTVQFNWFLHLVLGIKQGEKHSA

[8] = target: T2, Serine/threonine-protein kinase mTOR; test: Inhibition of mTOR (unknown origin) using ULight-4E-BP1(Thr37/46) peptide as substrate measured after 2 hrs by HTRF assay
[9] = Protein binding in human plasma; type: ADME, cell-free
[10] = Protein binding in rat plasma; type: ADME, cell-free
[11] = Protein binding in mouse plasma; type: ADME, cell-free
[12] = Clearance in mouse at 1 mg/kg, iv; type: ADME, organism-based; conditions: in vivo
Method in brief: (§2)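 Mice were dosed intravenously at 1 mg/kg. The vehicle was either 10% DMSO/65% PEG400/25% H2O or 10% DMSO/80% PEG400/10% H2O, depending on the compound.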

[13] = Volume of distribution at steady state in mouse at 1 mg/kg, iv; type: ADME, organism-based; conditions: in vivo, read-out: Vdss; method in brief: as §2
[14] = Half life in mouse at 1 mg/kg, iv; type: ADME, organism-based; conditions: in vivo; method in brief: as §2
[15] = AUC (0 to last) in mouse at 1 mg/kg, iv; type: ADME, organism-based; set-up: dose 1 mg/kg, time 0 - last, route intravenous; conditions: in vivo; method in brief: as §2
[16] = Cmax in mouse at 3 mg/kg, po; type: ADME, organism-based; set-up: dose 3 mg/kg, route oral; conditions: in vivo
Method in brief: (§3)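 Single oral dose of 3 mg/kg to mice, given in 10% DMSO/65% PEG400/25% H2O or in 10% DMSO/80% PEG400/10% H2O depending on the compound. Plasma exposure was measured.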

[17] = Tmax in mouse at 3 mg/kg, po; type: ADME, organism-based; conditions: in vivo; method in brief: as §3
[18] = AUC (0 to last) in mouse at 3 mg/kg, po; type: ADME, organism-based; set-up: dose 3 mg/kg, time 0 - last, route oral; conditions: in vivo; method in brief: as §3
[19] = Oral bioavailability in mouse at 3 mg/kg; type: ADME, organism-based; conditions: in vivo; method in brief: as §3
[20] = test system: PC-3M; test: Antitumor activity against human PC3M cells xenografted in Balb/c mouse assessed as tumor growth inhibition administered orally once daily for 21 days measured twice a week during compound dosing; type: functional, cell-based
Method in brief: (§4)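 Nude mice bearing PC-3M tumors received 1, 3 or 10 mg/kg by oral gavage once daily for 21 days, with 10 mice per group.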

[21] = test system: Mus musculus; test: Toxicity in Balb/c mouse xenografted with human PC3M cells assessed as body weight loss at 1 to 10 mg/kg, po administered once daily for 21 days measured daily during compound dosing; type: organism-based; conditions: in vivo, 504 h; method in brief: as §4

T1 sequence (P42336 whole entry, canonical isoform): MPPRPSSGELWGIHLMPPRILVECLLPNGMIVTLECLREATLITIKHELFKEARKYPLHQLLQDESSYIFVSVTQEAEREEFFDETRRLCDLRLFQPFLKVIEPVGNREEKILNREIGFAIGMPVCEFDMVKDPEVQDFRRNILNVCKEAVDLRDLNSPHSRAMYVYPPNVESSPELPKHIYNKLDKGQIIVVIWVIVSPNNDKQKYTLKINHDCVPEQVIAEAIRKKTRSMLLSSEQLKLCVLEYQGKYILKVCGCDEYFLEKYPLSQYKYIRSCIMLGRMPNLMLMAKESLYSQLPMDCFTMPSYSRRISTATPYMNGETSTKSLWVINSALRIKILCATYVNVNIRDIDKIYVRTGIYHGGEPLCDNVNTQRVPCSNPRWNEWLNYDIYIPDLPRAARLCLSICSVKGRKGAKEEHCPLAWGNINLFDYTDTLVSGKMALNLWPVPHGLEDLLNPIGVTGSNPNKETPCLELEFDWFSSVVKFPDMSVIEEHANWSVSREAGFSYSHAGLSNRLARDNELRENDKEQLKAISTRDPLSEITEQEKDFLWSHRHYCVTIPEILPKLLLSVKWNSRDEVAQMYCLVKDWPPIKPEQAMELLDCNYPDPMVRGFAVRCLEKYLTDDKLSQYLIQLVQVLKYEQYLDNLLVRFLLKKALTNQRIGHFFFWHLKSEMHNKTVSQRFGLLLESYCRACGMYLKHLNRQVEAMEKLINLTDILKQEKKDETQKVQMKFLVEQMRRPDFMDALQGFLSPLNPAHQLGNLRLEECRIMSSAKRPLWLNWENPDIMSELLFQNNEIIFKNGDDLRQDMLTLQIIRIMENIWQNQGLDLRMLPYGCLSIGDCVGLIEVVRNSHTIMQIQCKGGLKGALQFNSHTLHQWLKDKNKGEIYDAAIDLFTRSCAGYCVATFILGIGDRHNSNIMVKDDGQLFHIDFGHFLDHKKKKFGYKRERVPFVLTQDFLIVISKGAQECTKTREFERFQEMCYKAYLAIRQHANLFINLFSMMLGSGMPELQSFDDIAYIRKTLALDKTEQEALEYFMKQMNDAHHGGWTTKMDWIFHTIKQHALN

Row | inhibition [1] [%] | IC50 [2] [nM] | IC50 [3] [nM] | SMILES | further results
1 | 86 | – | – | CCc1ncc(-c2ccc3nccc(=O)n3c2)cc1NS(=O)(=O)c1ccc(F)cc1F | –
2 | 98 | 78.2 | 77.2 | COc1ncc(-c2ccc3nccc(=O)n3c2)cc1NS(=O)(=O)c1cc(F)cc(F)c1 | –
3 | 96 | 45 | 108 | COc1ncc(-c2ccc3nccc(=O)n3c2)cc1NS(=O)(=O)c1cc(F)ccc1F | –
4 | 90 | 27.9 | 119 | COc1ncc(-c2ccc3ncc(C)c(=O)n3c2)cc1NS(=O)(=O)c1ccc(F)cc1F | –
5 | 94 | 48.7 | 163 | COc1ncc(-c2ccc3nccc(=O)n3c2)cc1NS(=O)(=O)c1ccc(C(F)(F)F)cc1 | –
6 | 47 | – | – | COc1ncc(-c2cnc3nccc(-c4cnn(C)c4)c3c2)cc1NS(=O)(=O)c1ccc(F)cc1F | –
7 | 96 | 48.8 | 223 | COc1ncc(-c2ccc3nccc(=O)n3c2)cc1NS(=O)(=O)c1ccc(Cl)cc1 | –
8 | 81 | – | – | Cc1ncc(-c2ccc3nccc(=O)n3c2)cc1NS(=O)(=O)c1ccc(F)cc1F | –
9 | 95 | 54.1 | 138 | COc1ccc(S(=O)(=O)Nc2cc(-c3ccc4nccc(=O)n4c3)cnc2OC)cc1 | –
10 | 85 | – | – | Cc1ncc(-c2ccc3nccc(=O)n3c2)cc1NS(=O)(=O)c1ccc(F)cc1 | –
11 | 94 | 141 | > 400 | COc1ncc(-c2ccc3nccc(=O)n3c2)cc1NS(=O)(=O)c1ccccc1F | –
12 | 96 | 67 | 64 | COc1ncc(-c2ccc3nccc(=O)n3c2)cc1NS(=O)(=O)c1cccc(F)c1 | –
13 | 82 | – | – | Cc1ncc(-c2ccc3nccc(=O)n3c2)cc1NS(=O)(=O)c1ccccc1F | –
14 | 53 | – | – | CCS(=O)(=O)Nc1cc(-c2ccc3nccc(=O)n3c2)cnc1OC | –
15 | 81 | – | – | CCc1ncc(-c2ccc3nccc(=O)n3c2)cc1NS(=O)(=O)c1ccccc1F | –
16 | 93 | 11.6 | 89.2 | COc1ncc(-c2ccc3ncc(Cl)c(=O)n3c2)cc1NS(=O)(=O)c1ccc(F)cc1F | IC50 [4]: 3.4 nM; IC50 [5]: 34 nM; IC50 [6]: 16 nM; IC50 [7]: 1 nM; IC50 [8]: 4.7 nM; fraction unbound [9]: < 0.01; fraction unbound [10]: < 0.01; fraction unbound [11]: 0.005; clearance [12]: 1.4 mL/min/kg; Vd [13]: 0.472 L/kg; half-life [14]: 3 h; AUC(0-t) [15]: 11900 ng·h/mL; Cmax [16]: 5450 ng/mL; Tmax [17]: 2.67 h; AUC(0-t) [18]: 38600 ng·h/mL; bioavailability [19]: 108%; TGI [20]: Dose-dependent effect; Activity [21]: Non-Toxic

Row | inhibition [1] [%] | IC50 [2] [nM] | IC50 [3] [nM] | SMILES | further results
17 | 29 | – | – | COc1ncc(-c2cn3c(=O)ccnc3cn2)cc1NS(=O)(=O)c1ccc(F)cc1F | –
18 | 63 | – | – | COc1ncc(-c2ccc3nccc(=O)n3n2)cc1NS(=O)(=O)c1ccc(F)cc1F | –
19 | 92 | 32.8 | > 400 | O=c1ccnc2ccc(-c3cnc(Cl)c(NS(=O)(=O)c4ccc(F)cc4F)c3)cn12 | –
20 | 98 | 16 | 66 | COc1ncc(-c2ccc3nccc(=O)n3c2)cc1NS(=O)(=O)c1ccc(F)cc1F | IC50 [4]: 3.1 nM; IC50 [8]: 19.2 nM; fraction unbound [9]: 0.005; fraction unbound [10]: 0.008; fraction unbound [11]: 0.019; clearance [12]: 5.15 mL/min/kg; Vd [13]: 0.443 L/kg; half-life [14]: 1 h; AUC(0-t) [15]: 3280 ng·h/mL; Cmax [16]: 4080 ng/mL; Tmax [17]: 0.333 h; AUC(0-t) [18]: 13800 ng·h/mL; bioavailability [19]: 139%
21 | 95 | 80.7 | 106 | COc1ncc(-c2ccc3nccc(=O)n3c2)cc1NS(=O)(=O)c1ccc(F)cc1 | –
22 | 75 | – | – | COc1ncc(-c2ccc3nncc(N4CCOCC4)c3c2)cc1NS(=O)(=O)c1ccc(F)cc1F | –
23 | 60 | – | – | CCOc1ncc(-c2ccc3nccc(=O)n3c2)cc1NS(=O)(=O)c1ccccc1F | –
24 | 78 | – | – | COc1ncc(-c2ccc3nccc(=O)n3c2)cc1NS(=O)(=O)CC(F)(F)F | –
25 | 76 | – | – | COc1ncc(-c2ccc3nccc(=O)n3c2)cc1NS(=O)(=O)C1CC1 | –
26 | 76 | – | – | CCOc1cnc2ccc(-c3cnc(OC)c(NS(=O)(=O)c4ccc(F)cc4F)c3)cn2c1=O | –
27 | 94 | 57.4 | 246 | COc1ncc(-c2ccc3nccc(=O)n3c2)cc1NS(=O)(=O)c1ccc(C#N)cc1 | –
28 | 95 | 98.8 | 198 | COc1ncc(-c2ccc3nccc(=O)n3c2)cc1NS(=O)(=O)c1ccccc1 | –
29 | 91 | 34.4 | > 400 | O=c1ccnc2ccc(-c3cnc(Cl)c(NS(=O)(=O)c4ccccc4F)c3)cn12 | –
30 | 50 | – | – | COc1ncc(-c2cc3c(N4CCNC(=O)C4)ncnc3cn2)cc1NS(=O)(=O)c1ccc(F)cc1F | –
31 | 94 | 23.9 | 153 | COc1ncc(-c2ccc3nccc(=O)n3c2)cc1NS(=O)(=O)c1ccccc1C | –
